This note sets out measurements from ChEMBL document CHEMBL5316295, “Systematic Design of Adenosine Analogs as Inhibitors of a Clostridioides difficile-Specific DNA Adenine Methyltransferase Required for Normal Sporulation and Persistence” (J Med Chem, 2023).

Experiment [1] addresses T1, DNA adenine methylase (Escherichia coli K-12) (UniProt P0AEE8).
T1 sequence (whole entry): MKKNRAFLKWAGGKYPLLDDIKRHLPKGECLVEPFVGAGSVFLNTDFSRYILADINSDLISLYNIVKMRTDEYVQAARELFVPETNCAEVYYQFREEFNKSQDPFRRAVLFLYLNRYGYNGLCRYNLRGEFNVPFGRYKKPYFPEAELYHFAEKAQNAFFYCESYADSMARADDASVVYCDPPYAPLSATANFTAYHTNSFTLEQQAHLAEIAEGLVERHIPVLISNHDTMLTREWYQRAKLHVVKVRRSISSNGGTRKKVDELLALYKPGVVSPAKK
Briefly: Inhibition of Escherichia coli Dam using 5'-CCG CGG ATC CTG CT-3' and 3'-GGC GCC TAG GAC GA-5' as substrate and SAM as cosubstrate at 10 uM incubated for 5 mins. In a few lines: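 Conditions were enzyme 0.1 μM, DNA 5 μM, SAM 30 μM, inhibitor 10 μM, at ~22 °C in 50 mM Tris–HCl pH 7.5, 100 mM NaCl, 1 mM DTT, 0.25% DMSO, run 5 min. Substrate and SAM levels were above K_M.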

Experiment [2] is described as follows: Inhibition of Clostridioides difficile-specific DNA adenine methyltransferase mediated methylation using 5'-CGA TTC AAA AAG TCC CAA G-3' and 3'-GCT AAG TTT TTC AGG GTT C-5' as substrate and SAM as cosubstrate preincubated for 5 mins followed by substrate and cosubstrate addition and measured after 3 mins by MTase glo assay.
In experiment [3] the target is T2, RNA N(6)-adenosine-methyltransferase METTL16 (Homo sapiens) (UniProt Q86W50).
T2 sequence (whole entry): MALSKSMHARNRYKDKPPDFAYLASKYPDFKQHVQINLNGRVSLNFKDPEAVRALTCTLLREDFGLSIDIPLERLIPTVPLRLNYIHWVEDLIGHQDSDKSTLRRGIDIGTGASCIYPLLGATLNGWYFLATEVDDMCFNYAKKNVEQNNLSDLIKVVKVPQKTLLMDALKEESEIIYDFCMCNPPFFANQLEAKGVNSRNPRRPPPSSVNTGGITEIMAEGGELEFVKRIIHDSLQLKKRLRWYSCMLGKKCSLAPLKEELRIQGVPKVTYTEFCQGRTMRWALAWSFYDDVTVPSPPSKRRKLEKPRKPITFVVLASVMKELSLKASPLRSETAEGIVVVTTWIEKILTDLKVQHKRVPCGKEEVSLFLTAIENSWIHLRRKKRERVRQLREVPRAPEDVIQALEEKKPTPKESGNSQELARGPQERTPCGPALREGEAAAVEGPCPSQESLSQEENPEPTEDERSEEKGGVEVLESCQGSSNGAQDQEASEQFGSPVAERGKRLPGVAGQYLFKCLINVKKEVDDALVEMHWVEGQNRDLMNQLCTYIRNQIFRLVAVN
Put plainly: Inhibition of human METTL16 using 5'-GGUUGGCGUAGGCUACAGAGAAGCCAACC-3' as substrate and SAM as cosubstrate at 10 uM incubated for 15 mins. The procedure, abridged: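 Under CamA buffer conditions (30 μM SAM) the assay ran 15 min with ssRNA hairpin substrate and 10 μM inhibitor. A separate condition used 0.4 μM enzyme, 5 μM RNA, 160 μM SAM in 20 mM Tris–HCl pH 8.0, 400 mM NaCl, 1 mM DTT, 0.25% DMSO for 30 min.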

Experiment [4] has as its target mRNA (2'-O-methyladenosine-N(6)-)-methyltransferase (Homo sapiens) (UniProt Q9H4Z3). Put plainly: Inhibition of human PCIF1 using m7GpppAmG as substrate and SAM as cosubstrate at 10 uM incubated for 15 mins. In a few lines:
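Enzyme 0.1 μM with 5 μM RNA, 30 μM SAM and 10 μM inhibitor at ~22 °C in 50 mM Tris–HCl pH 7.5, 100 mM NaCl, 1 mM DTT, 0.25% DMSO. PCIF1 run 15 min with capped RNA; MettL5-Trm112 run 1 h with ssRNA.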

For experiment [5], the target named is DNMT3A-DNMT3L (Mus musculus) (UniProt O88508+Q9CWR8). Briefly: Inhibition of mouse DNMT3A/DNMT3L using 5'-G CATGCGTTCTAATTAGAAUGCATG-3' and 3'-GTA CGS AAG ATT AAT CTT GCG TAC G-5' as substrate and SAM as cosubstrate at 10 uM incubated for 1 hr. The class given is protein-complex assay. In a few lines:
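Dnmt3a-3L (0.5 μM) with 5 μM dsDNA, 25 μM SAM and 10 μM inhibitor in 20 mM Tris pH 7.5, 40 mM NaCl, 4 mM DTT, 20% glycerol, run 1 h at 37 °C.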

Calls of active or inactive are those of the source. No cut-off for these calls is given here.

What is called IC50 is the point on the concentration scale where inhibition reaches its midpoint. Read a high IC50 as weaker potency in that assay.

Chain of mRNA (2'-O-methyladenosine-N(6)-)-methyltransferase (Homo sapiens) (Q9H4Z3 whole entry): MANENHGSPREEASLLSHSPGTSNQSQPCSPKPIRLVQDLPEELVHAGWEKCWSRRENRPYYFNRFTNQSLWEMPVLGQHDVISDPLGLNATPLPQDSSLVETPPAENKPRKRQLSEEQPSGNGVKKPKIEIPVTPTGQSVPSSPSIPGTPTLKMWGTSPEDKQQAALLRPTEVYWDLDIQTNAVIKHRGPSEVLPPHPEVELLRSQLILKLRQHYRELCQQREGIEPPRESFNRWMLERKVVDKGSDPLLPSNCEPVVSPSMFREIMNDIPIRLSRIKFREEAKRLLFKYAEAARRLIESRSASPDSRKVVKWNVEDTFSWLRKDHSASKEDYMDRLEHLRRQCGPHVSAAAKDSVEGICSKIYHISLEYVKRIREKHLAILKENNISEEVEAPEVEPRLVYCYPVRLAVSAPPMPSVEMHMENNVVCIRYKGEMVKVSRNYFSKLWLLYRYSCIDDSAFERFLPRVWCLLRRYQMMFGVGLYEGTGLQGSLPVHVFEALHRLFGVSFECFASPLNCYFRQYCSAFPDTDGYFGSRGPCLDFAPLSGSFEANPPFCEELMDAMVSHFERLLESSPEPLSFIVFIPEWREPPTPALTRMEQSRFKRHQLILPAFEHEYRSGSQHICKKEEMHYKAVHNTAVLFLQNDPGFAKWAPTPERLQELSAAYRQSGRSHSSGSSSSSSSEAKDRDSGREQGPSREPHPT
Chain of DNMT3A-DNMT3L (Mus musculus) (Q9CWR8 whole entry, looked up, other chains not shown): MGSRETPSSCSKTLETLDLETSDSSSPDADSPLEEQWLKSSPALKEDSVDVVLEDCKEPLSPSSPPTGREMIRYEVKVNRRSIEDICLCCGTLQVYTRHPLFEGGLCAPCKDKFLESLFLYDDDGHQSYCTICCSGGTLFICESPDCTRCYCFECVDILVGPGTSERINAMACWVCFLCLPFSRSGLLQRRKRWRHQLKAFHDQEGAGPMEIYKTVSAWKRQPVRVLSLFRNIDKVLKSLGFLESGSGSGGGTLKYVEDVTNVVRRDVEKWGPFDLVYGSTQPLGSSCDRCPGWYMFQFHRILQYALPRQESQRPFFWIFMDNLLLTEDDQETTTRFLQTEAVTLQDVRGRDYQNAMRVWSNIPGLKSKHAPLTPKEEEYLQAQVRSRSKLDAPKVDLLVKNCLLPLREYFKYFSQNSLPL

As to `CC(C)(C)OC(=O)N1CCC(CCNc2ncnc3c2ncn3[C@@H]2O[C@H](CO)[C@@H](O)[C@H]2O)CC1`, the inhibition entry in experiment [1], in experiment [3], in experiment [4] and in experiment [5] was “inactive” throughout. The compound also yielded an IC50 in experiment [2] of 0.71 µM.
With `CC(C)(C)OC(=O)N1CCC(CCCNc2ncnc3c2ncn3[C@@H]2O[C@H](CO)[C@@H](O)[C@H]2O)CC1`, the inhibition entry in experiment [1], in experiment [3], in experiment [4] and in experiment [5] was “inactive” each time. Half-maximal inhibition in experiment [2] (IC50) required 0.39 µM.
Turning to `OC[C@H]1O[C@@H](n2cnc3c(NCCCc4ccc(O)cc4)ncnc32)[C@H](O)[C@@H]1O`, the inhibition entry in experiment [1], in experiment [3], in experiment [4] and in experiment [5] was “inactive” each time. Besides, in experiment [2], it took 0.51 µM to reach half-maximal inhibition (IC50).
